Test results from ChEMBL document CHEMBL4014345, “Development of Selective Clk1 and -4 Inhibitors for Cellular Depletion of Cancer-Relevant Proteins” (J Med Chem, 2017).
Activity calls are given as the source filed them. No cut-off for these calls is given here.

How the values were obtained:
[1] = target: T1, Dual specificity protein kinase CLK1/CLK4 (Homo sapiens, UniProt Q9HAZ1+P49759); experiment: Inhibition of CLK1/4 in human MDA-MB-231 cells assessed as down regulation of EGFR expression at 2.5 uM after 3 days by Western blot analysis relative to control; type: cell-based
Summary of the method: (§1)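 T24 or MDA-MB-231 cells were grown in DMEM to 70% confluency. The medium was replaced with compound diluted in DMEM, and cells were kept 3 days. Total protein was immunoblotted with monoclonal antibodies in 3% BSA/PBS against EGFR, p70S6K α, PARP-1, ERK2, HDAC1, CD44, PCNA and GRP94.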

[2] = target: T1, Dual specificity protein kinase CLK1/CLK4; experiment: Inhibition of CLK1/4 in human T24 cells assessed as down regulation of EGFR expression after 3 days by Western blot analysis; type: cell-based; summary of the method: as §1
MDA-MB-231 [3] = experiment: Down regulation of PCNA expression in human MDA-MB-231 cells at 2.5 to 20 uM after 3 days by Western blot analysis; type: functional, cell-based; summary of the method: as §1
MDA-MB-231 [4] = experiment: Down regulation of ERK2 expression in human MDA-MB-231 cells at 2.5 to 20 uM after 3 days by Western blot analysis; type: functional, cell-based; summary of the method: as §1
[5] = target: SRSF protein kinase 1 (Homo sapiens) (UniProt Q96SB4); experiment: Inhibition of SRPK1 (unknown origin) at 1 uM
Sequence of SRSF protein kinase 1 (Homo sapiens) (Q96SB4 whole entry): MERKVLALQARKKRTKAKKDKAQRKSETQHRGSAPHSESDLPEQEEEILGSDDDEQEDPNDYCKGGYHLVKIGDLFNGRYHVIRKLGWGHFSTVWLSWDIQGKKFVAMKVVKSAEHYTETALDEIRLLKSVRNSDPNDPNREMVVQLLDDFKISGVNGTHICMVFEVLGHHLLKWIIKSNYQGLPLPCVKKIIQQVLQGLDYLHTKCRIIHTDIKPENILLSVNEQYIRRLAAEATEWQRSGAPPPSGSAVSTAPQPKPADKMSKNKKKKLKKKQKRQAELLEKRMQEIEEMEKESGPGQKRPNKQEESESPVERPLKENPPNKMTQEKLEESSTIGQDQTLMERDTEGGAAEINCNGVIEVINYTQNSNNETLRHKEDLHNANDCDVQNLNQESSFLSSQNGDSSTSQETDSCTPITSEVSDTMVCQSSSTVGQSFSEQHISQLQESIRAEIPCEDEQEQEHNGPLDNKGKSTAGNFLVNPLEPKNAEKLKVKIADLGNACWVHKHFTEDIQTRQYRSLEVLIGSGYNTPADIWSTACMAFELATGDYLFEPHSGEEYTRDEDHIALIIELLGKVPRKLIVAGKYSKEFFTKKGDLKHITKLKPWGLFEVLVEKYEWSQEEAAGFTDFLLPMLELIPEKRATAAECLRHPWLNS
Summary of the method: (§2)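 Tested in a commercial kinase profiling panel at an ATP concentration of 100 μM. Data are the mean of duplicates that differed by less than 7%.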

[6] = target: Dual specificity protein kinase CLK2 (Mus musculus) (UniProt O35491); experiment: Inhibition of recombinant GST-tagged mouse CLK2 using GRSRSRSRSRSR as substrate at 1 uM after 30 mins in presence of [gamma-32P]-ATP by scintillation counting method
Sequence of Dual specificity protein kinase CLK2 (Mus musculus) (O35491 whole entry, looked up): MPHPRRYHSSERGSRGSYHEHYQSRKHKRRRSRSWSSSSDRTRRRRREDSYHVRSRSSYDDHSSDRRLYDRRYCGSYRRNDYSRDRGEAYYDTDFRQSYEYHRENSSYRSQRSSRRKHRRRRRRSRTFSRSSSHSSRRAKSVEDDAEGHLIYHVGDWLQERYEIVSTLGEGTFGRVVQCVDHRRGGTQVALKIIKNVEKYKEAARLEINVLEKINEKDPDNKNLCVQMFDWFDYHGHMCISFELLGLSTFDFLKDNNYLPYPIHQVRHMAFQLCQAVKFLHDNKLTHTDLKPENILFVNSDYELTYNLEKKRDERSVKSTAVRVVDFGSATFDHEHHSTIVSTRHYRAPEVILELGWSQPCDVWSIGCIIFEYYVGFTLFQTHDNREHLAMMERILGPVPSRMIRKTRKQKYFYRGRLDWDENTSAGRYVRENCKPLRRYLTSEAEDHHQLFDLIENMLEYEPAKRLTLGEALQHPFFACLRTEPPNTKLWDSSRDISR

MDA-MB-231 [7] = experiment: Down regulation of CD44 expression in human MDA-MB-231 cells at 2.5 to 20 uM after 3 days by Western blot analysis; type: functional, cell-based; summary of the method: as §1
MDA-MB-231 [8] = experiment: Down regulation of PARP1 expression in human MDA-MB-231 cells at 2.5 to 20 uM after 3 days by Western blot analysis; type: functional, cell-based; summary of the method: as §1
[9] = target: T1, Dual specificity protein kinase CLK1/CLK4; experiment: Inhibition of CLK1/4 in human T24 cells assessed as down regulation of EGFR expression at 10 uM after 3 days by Western blot analysis relative to control; type: cell-based; summary of the method: as §1
[10] = target: T1, Dual specificity protein kinase CLK1/CLK4; experiment: Inhibition of CLK1/4 in human MDA-MB-231 cells assessed as down regulation of S6 kinase expression at 10 uM after 3 days by Western blot analysis relative to control; type: cell-based; summary of the method: as §1
[11] = target: T1, Dual specificity protein kinase CLK1/CLK4; experiment: Inhibition of CLK1/4 in human T24 cells assessed as down regulation of HDAC1 expression at 5 uM after 3 days by Western blot analysis relative to control; type: cell-based; summary of the method: as §1
[12] = target: Dual specificity protein kinase CLK2 (Mus musculus, UniProt O35491); experiment: Inhibition of recombinant GST-tagged mouse CLK2 using GRSRSRSRSRSR as substrate after 30 mins in presence of [gamma-32P]-ATP by scintillation counting method
Sequence of Dual specificity protein kinase CLK2 (O35491 whole entry): as the sequence (O35491 whole entry, looked up) above

[13] = target: T1, Dual specificity protein kinase CLK1/CLK4; experiment: Inhibition of CLK1/4 in human T24 cells assessed as down regulation of HDAC1 expression at 10 uM after 3 days by Western blot analysis relative to control; type: cell-based; summary of the method: as §1
[14] = target: Dual specificity protein kinase CLK4 (Mus musculus) (UniProt O35493); experiment: Inhibition of recombinant GST-tagged mouse CLK4 using GRSRSRSRSRSR as substrate at 1 uM after 30 mins in presence of [gamma-32P]-ATP by scintillation counting method
Sequence of Dual specificity protein kinase CLK4 (Mus musculus) (O35493 whole entry, looked up): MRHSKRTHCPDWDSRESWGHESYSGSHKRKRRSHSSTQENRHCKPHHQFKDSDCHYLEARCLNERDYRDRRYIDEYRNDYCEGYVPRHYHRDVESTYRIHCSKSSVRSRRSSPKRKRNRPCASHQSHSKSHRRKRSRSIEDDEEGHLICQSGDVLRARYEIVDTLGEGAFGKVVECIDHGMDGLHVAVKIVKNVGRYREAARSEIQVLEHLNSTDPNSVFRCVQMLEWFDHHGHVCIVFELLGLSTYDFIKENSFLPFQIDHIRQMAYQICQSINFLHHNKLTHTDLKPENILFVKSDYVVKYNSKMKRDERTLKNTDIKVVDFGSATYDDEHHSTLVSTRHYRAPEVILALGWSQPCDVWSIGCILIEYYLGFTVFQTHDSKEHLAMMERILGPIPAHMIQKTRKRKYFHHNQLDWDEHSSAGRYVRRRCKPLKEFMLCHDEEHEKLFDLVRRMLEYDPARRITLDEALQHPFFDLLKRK

T-24 [15] = experiment: Down regulation of PCNA expression in human T24 cells at 1.25 to 10 uM after 3 days by Western blot analysis; type: functional, cell-based; summary of the method: as §1
T-24 [16] = experiment: Down regulation of ERK2 expression in human T24 cells at 1.25 to 10 uM after 3 days by Western blot analysis; type: functional, cell-based; summary of the method: as §1
T47D = experiment: Cytotoxicity against human T47D cells assessed as growth inhibition after 5 days by MTT assay; type: functional; details: 120 h
Summary of the method: (§3)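 They were seeded at 5000 cells per well onto compound or DMSO (0.2% final). Plates were kept 5 days at 37 °C in 5% CO2 with no medium change, then read by MTT.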

[17] = target: T1, Dual specificity protein kinase CLK1/CLK4; experiment: Inhibition of CLK1/4 in human MDA-MB-231 cells assessed as down regulation of S6 kinase expression at 20 uM after 3 days by Western blot analysis relative to control; type: cell-based; summary of the method: as §1
[18] = target: T1, Dual specificity protein kinase CLK1/CLK4; experiment: Inhibition of CLK1/4 in human MDA-MB-231 cells assessed as down regulation of EGFR expression at 20 uM after 3 days by Western blot analysis relative to control; type: cell-based; summary of the method: as §1
T-24 [19] = experiment: Down regulation of PARP1 expression in human T24 cells at 1.25 to 10 uM after 3 days by Western blot analysis; type: functional, cell-based; summary of the method: as §1
PBL = experiment: Cytotoxicity against human PBL after 2 days by MTT assay; type: cell-based; details: 48 h
Summary of the method: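 Cells plated at 30 000 per well with test compounds or DMSO control for 2 days, then MTT read-out. LC50 reported as the mean of at least two independent experiments.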

[20] = target: T1, Dual specificity protein kinase CLK1/CLK4; experiment: Inhibition of CLK1/4 in human T24 cells assessed as down regulation of EGFR expression at 1.25 uM after 3 days by Western blot analysis relative to control; type: cell-based; summary of the method: as §1
[21] = target: T1, Dual specificity protein kinase CLK1/CLK4; experiment: Inhibition of CLK1/4 in human T24 cells assessed as down regulation of HDAC1 expression at 1.25 uM after 3 days by Western blot analysis relative to control; type: cell-based; summary of the method: as §1
[22] = target: T2, Dual specificity protein kinase CLK1 (Homo sapiens, UniProt P49759); experiment: Inhibition of recombinant human GST-tagged Clk1 expressed in Escherichia coli at 100 nM using RS repeat substrate peptide after 15 mins in presence of [gamma-32]-ATP
T2 sequence (P49759 whole entry, looked up): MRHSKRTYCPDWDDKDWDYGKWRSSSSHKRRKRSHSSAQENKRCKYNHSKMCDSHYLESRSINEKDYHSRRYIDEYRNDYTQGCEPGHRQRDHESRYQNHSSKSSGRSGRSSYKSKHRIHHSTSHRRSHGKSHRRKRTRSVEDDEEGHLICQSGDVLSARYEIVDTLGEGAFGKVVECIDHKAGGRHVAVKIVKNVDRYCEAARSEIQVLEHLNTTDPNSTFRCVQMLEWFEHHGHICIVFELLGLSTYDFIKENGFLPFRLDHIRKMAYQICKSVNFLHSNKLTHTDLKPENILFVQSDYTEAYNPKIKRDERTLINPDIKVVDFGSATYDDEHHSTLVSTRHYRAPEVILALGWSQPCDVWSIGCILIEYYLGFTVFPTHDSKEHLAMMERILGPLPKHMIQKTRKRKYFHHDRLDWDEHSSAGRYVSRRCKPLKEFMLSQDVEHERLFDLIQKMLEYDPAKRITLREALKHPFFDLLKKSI

[23] = target: T1, Dual specificity protein kinase CLK1/CLK4; experiment: Inhibition of CLK1/4 in human T24 cells assessed as down regulation of EGFR expression at 5 uM after 3 days by Western blot analysis relative to control; type: cell-based; summary of the method: as §1
[24] = target: Serine/threonine-protein kinase 17A (Homo sapiens) (UniProt Q9UEE5); experiment: Inhibition of STK17A (unknown origin) at 1 uM after 15 mins; summary of the method: as §2
Sequence of Serine/threonine-protein kinase 17A (Homo sapiens) (Q9UEE5 whole entry): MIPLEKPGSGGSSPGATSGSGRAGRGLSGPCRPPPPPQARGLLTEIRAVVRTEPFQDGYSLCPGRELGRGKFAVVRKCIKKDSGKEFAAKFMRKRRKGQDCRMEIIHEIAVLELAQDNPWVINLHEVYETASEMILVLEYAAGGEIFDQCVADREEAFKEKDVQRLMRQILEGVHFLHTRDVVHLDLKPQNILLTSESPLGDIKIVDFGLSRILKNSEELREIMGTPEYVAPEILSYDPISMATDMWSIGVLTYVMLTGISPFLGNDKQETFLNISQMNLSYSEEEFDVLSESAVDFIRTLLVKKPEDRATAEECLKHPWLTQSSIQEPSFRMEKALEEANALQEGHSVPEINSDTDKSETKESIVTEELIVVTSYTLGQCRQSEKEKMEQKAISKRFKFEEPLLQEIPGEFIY

HepG2 = experiment: Cytotoxicity against human HepG2 cells assessed as growth inhibition after 5 days by MTT assay; type: functional; details: HepG2, 120 h; summary of the method: as §3
[25] = target: T2, Dual specificity protein kinase CLK1; experiment: Inhibition of recombinant human GST-tagged Clk1 expressed in Escherichia coli at 1 uM using RS repeat substrate peptide after 15 mins in presence of [gamma-32]-ATP
[26] = target: Dual specificity protein kinase CLK3 (Mus musculus) (UniProt O35492); experiment: Inhibition of recombinant GST-tagged mouse CLK3 using GRSRSRSRSRSR as substrate at 1 uM after 30 mins in presence of [gamma-32P]-ATP by scintillation counting method
Sequence of Dual specificity protein kinase CLK3 (Mus musculus) (O35492 whole entry): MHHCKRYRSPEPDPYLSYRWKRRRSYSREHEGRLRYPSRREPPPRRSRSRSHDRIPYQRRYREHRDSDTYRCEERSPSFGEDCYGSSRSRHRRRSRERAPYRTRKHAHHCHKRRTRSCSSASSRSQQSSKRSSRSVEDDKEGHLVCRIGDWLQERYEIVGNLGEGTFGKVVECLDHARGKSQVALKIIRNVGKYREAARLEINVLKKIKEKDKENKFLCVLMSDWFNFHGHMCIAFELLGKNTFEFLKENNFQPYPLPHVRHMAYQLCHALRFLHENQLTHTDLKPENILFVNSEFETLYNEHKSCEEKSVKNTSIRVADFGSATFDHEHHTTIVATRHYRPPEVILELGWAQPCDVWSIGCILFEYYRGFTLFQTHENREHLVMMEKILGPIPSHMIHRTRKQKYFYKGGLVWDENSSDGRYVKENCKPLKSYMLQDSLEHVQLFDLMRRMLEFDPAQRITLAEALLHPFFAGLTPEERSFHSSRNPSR

[27] = target: Dual specificity tyrosine-phosphorylation-regulated kinase 1B (Homo sapiens, UniProt Q9Y463); experiment: Inhibition of full length recombinant GST-tagged human DYRK1B expressed in baculovirus using KKISGRLSPIMTEQ-NH2 as substrate after 15 mins
Sequence of Dual specificity tyrosine-phosphorylation-regulated kinase 1B (Q9Y463 whole entry): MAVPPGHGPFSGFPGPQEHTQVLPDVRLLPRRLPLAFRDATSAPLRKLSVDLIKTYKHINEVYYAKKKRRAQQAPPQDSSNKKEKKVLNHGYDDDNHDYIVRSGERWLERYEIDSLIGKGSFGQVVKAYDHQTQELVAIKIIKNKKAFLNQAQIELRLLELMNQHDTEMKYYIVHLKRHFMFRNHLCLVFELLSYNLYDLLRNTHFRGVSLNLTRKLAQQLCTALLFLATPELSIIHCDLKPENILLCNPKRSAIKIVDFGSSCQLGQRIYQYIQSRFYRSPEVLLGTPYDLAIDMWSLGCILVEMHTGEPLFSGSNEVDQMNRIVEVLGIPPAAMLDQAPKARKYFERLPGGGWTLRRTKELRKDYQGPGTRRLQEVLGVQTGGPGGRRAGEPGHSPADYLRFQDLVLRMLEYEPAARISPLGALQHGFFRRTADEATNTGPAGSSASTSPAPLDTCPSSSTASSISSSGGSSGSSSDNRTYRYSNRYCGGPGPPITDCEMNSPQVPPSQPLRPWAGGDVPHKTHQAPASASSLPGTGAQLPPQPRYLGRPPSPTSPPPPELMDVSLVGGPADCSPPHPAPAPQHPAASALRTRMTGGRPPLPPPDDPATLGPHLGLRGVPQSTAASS

T-24 [28] = experiment: Down regulation of CD44 expression in human T24 cells at 1.25 to 10 uM after 3 days by Western blot analysis; type: functional, cell-based; summary of the method: as §1

With `COc1ccc2sc(C(=O)N(C)Cc3cccc(F)c3)cc2c1` the inhibition [1] was 47.5%, the IC50 [2] was 2200 nM and the inhibition [2] was “Dose-dependent effect”. For the same compound, the Activity (MDA-MB-231 [3]) was “inactive”, the Activity (MDA-MB-231 [4]) was “inactive” and the inhibition [5] was 2%. The inhibition [6] was 86%, the Activity (MDA-MB-231 [7]) was “inactive” and the Activity (MDA-MB-231 [8]) was “inactive”. It also gave an inhibition [9] of 59.7%, an inhibition [10] of 33.1% and an inhibition [11] of 47.6%. For the same compound, the IC50 [12] was 19.1 nM, the inhibition [13] was 50.2% and the inhibition [14] was 101%. For the same compound, the Activity (T-24 [15]) was “inactive”, the Activity (T-24 [16]) was “inactive” and the GI50 (T47D) was 15300 nM. The inhibition [17] was 41.4%, the inhibition [18] was 56.2% and the Activity (T-24 [19]) was “inactive”. The LC50 (PBL) was 29400 nM, the inhibition [20] was 48.3% and the inhibition [21] was 13.6%. For the same compound, the inhibition [22] was 80%, the inhibition [23] was 52.6% and the inhibition [24] was 32%. For the same compound, the GI50 (HepG2) was 2800 nM, the inhibition [25] was 92% and the inhibition [26] was 58%. The IC50 [27] was 206 nM and the Activity (T-24 [28]) was “inactive”.
